Measured values collected from several papers.
Lines come from different studies, so protocols differ.
Organism: Staphylococcus aureus
Effect on: microbial growth

Structure (SMILES) | technique | strain | time | MIC
Cc1[nH]c(C(=O)Nc2ccc(C(=O)NCC(=O)O)cc2N2CCN(C(=O)OC(C)(C)C)CC2)c(Cl)c1Cl | broth dilution | ATCC29213 | – | > 32 µg/mL
Cc1nn(-c2ccccc2)c2c1C(c1ccco1)N(C(=O)c1ccncc1)N2 (stereo not drawn) | – | MTCC96 | 24 h | 64 µg/mL
O=C(C=Cc1ccc(O)c(O)c1)OCCc1ccccc1 | broth dilution | FDA209 | – | 16 µg/mL
Cl.O=C(O)CNC(=O)c1ccc(NC(=O)c2cc(Br)c(Br)[nH]2)c(N2CCNCC2)c1 | broth dilution | ATCC29213 | – | > 32 µg/mL
Cc1ccc(-c2nnc(SCC(C)O)n2-c2ccccc2)cc1 (stereo not drawn) | – | – | – | 3500 µg/mL
Cc1nn(-c2ccccc2)c2c1C(c1ccc(Cl)cc1)N(C(=O)c1ccncc1)N2 (stereo not drawn) | – | MTCC96 | 24 h | > 100 µg/mL
Nc1ccccc1OC(=O)C=Cc1ccc(O)c(O)c1 | broth dilution | FDA209 | – | 8 µg/mL
C[C@@H]1O[C@@H](OC[C@H]2O[C@@H](Oc3c(-c4ccc(OCCO)c(OCCO)c4)oc4cc(OCCO)cc(O)c4c3=O)[C@H](O)[C@@H](O)[C@@H]2O)[C@H](O)[C@H](O)[C@H]1O | broth dilution | – | 16 h | > 1020 µg/mL
CC(O)CSc1nnc(-c2cc3ccccc3o2)n1-c1ccccc1 (stereo not drawn) | – | – | – | 2500 µg/mL
Cc1[nH]c(C(=O)Nc2ccc(C(=O)NCC(=O)O)cc2N2CC[C@H](N)C2)c(Cl)c1Cl.Cl | broth dilution | ATCC29213 | – | > 32 µg/mL
Cc1nn(-c2ccccc2)c2c1C(c1ccc(O)cc1)N(C(=O)c1ccncc1)N2 (stereo not drawn) | – | MTCC96 | 24 h | > 100 µg/mL
CN[C@H](CC(C)C)C(=O)N[C@H]1C(=O)N[C@@H](CC(N)=O)C(=O)N[C@H]2C(=O)N[C@H]3C(=O)N[C@H](C(=O)N[C@H](C(=O)O)c4cc(O)cc(O)c4-c4cc3ccc4O)[C@H](O)c3ccc(c(Cl)c3)Oc3cc2cc(c3O[C@@H]2O[C@H](CO)[C@@H](O)[C@H](O)[C@H]2O[C@H]2C[C@](C)(N)[C@H](O)[C@H](C)O2)Oc2ccc(cc2Cl)[C@H]1O | – | ATCC29213 MSSA | – | 0.67 µM
C[C@@H]1O[C@@H](OC[C@H]2O[C@@H](Oc3cc(O)c4c(c3)O[C@H](c3ccc(O)cc3)CC4=O)[C@H](O)[C@@H](O)[C@@H]2O)[C@H](O)[C@H](O)[C@H]1O | broth dilution | – | 16 h | > 250 µg/mL
O=C(C=Cc1ccc(O)c(O)c1)OCc1ccccc1 | broth dilution | FDA209 | – | 8 µg/mL
CC(C)(C)OC(=O)N[C@H]1CCN(c2cc(C(=O)NCC(=O)O)ccc2NC(=O)c2cc(Br)c(Br)[nH]2)C1 | broth dilution | ATCC29213 | – | > 32 µg/mL
CC1(C)S[C@@H]2[C@H](NC(=O)[C@H](N)c3ccccc3)C(=O)N2[C@H]1C(=O)O | – | – | 24 h | < 1.25 µM
Cc1[nH]c(C(=O)Nc2ccc(C(=O)NCc3n[nH]c(=O)o3)cc2N2CCNCC2)c(Cl)c1Cl.Cl | broth dilution | ATCC29213 | – | > 32 µg/mL
C=C/C=C(\C)CC[C@@H]1C[C@H](O)CC(=O)O1 | broth dilution | ATCC6538P | – | 256 µg/mL
